Source: ChEMBL document CHEMBL1123139, “Antiandrogenic activity of a series of des-A-steroid derivatives” (1985)
Values joined by “and” are separate entries in the source; they are usually repeats but may differ in a detail not shown here. Equal entries are not always repeated.

Columns and labels:
Cricetinae gen. sp. [1] = assay: Local activity of untreated flank organ in hamster; Expressed as weight (mg); assay type: functional
Outline: (§1)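 Male hamsters (100–110 g), castrated 7 days earlier, in groups of four. […] Test compound in 20 μL ethanol was applied daily to the right flank organ, and the contralateral organ received ethanol only. Animals were killed 24 h after the last treatment, and flank organs and prostate were weighed. Results are mean ± SEM.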

Cricetinae gen. sp. [2] = assay: (§2) Local subcutaneous administration (1 mg); Expressed as weight (mg); assay type: functional; outline: as §1
Cricetinae gen. sp. [3] = assay: as §2; assay type: functional; outline: as §1; remark: listed apart in the source
Cricetinae gen. sp. [4] = assay: (§3) Tocal subcutaneous administration (1 mg); Expressed as weight (mg); assay type: functional; outline: as §1
Cricetinae gen. sp. [5] = assay: (§4) Tocal subcutaneous administration (40 ug); Expressed as weight (mg); assay type: functional; outline: as §1
Cricetinae gen. sp. [6] = assay: (§5) Local subcutaneous administration (200 ug); Expressed as weight (mg); assay type: functional; outline: as §1
Cricetinae gen. sp. [7] = assay: as §5; assay type: functional; outline: as §1; remark: listed apart in the source
Cricetinae gen. sp. [8] = assay: as §4; assay type: functional; outline: as §1; remark: listed apart in the source
Cricetinae gen. sp. [9] = assay: (§6) Tocal subcutaneous administration (200 ug); Expressed as weight (mg); assay type: functional; outline: as §1
Cricetinae gen. sp. [10] = assay: as §6; assay type: functional; outline: as §1; remark: listed apart in the source
Cricetinae gen. sp. [11] = assay: as §3; assay type: functional; outline: as §1; remark: listed apart in the source
Cricetinae gen. sp. [12] = assay: Tocal activity of untreated flank organ in hamster; Expressed as weight (mg); assay type: functional; outline: as §1
Rattus norvegicus [13] = assay: In vivo percent increase in rat prostate weight on subcutaneous administration of testosterone propionate along with compound at dose 5 mg/day; Expressed as percent inhibition of weight increase, mg; assay type: functional, Prostate gland
Outline: (§7)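 Immature male rats (70 g), castrated 24 h earlier, in groups of five. […] Controls received vehicle only (sesame oil with 5% benzyl alcohol). Rats were killed 24 h after the last dose, and prostate and seminal vesicles were excised and weighed.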

Rattus norvegicus [14] = assay: In Vivo inhibition against increase in immature castrated rat seminal vesicles weight on subcutaneous administration of testosterone propionate at dose 5 mg/kg; assay type: functional
Rattus norvegicus [15] = assay: In vivo percent increase rat seminal vesicles weight on subcutaneous administration of testosterone propionate along with compound at dose 5 mg/day; Expressed as percent inhibition of weight increase, mg; assay type: functional; outline: as §7
Rattus norvegicus [16] = assay: In vivo percent increase in rat prostate weight on subcutaneous administration of testosterone propionate along with compound at dose 1 mg/day; Expressed as percent inhibition of weight increase, mg; assay type: functional, Prostate gland
Rattus norvegicus [17] = assay: In vivo percent increase in rat seminal vesicles weight on subcutaneous administration of testosterone propionate along with compound at dose 1 mg/day; Expressed as percent inhibition of weight increase, mg; assay type: functional
Cricetinae gen. sp. [18] = assay: (§8) Local subcutaneous administration (125 ug); Expressed as weight (mg); assay type: functional; outline: as §1
Cricetinae gen. sp. [19] = assay: as §8; assay type: functional; outline: as §1; remark: listed apart in the source

Row | SMILES | Weight (Cricetinae gen. sp. [1]) | Weight (Cricetinae gen. sp. [2]) | Weight (Cricetinae gen. sp. [3]) | Inhibition (Rattus norvegicus [13]) | Inhibition of increase in weight (Rattus norvegicus [14]) | other results
1 | CCC(=O)O[C@H]1CC[C@H]2[C@@H]3CCC4=CC(=O)CC[C@]4(C)[C@H]3CC[C@]12C.CCC1=C2CCC3(C)C(O)CCC3C2CCC1=O | 34.8 mg | 27.8 mg | 134 mg | – | – | –
2 | CC1=C2CCC3(C)C(O)CCC3C2CCC1=O.CCC(=O)O[C@H]1CC[C@H]2[C@@H]3CCC4=CC(=O)CC[C@]4(C)[C@H]3CC[C@]12C | 37.3 mg | 36.8 mg | 144 mg | – | – | –
3 | CCC(=O)O[C@H]1CC[C@H]2[C@@H]3CCC4=CC(=O)CC[C@]4(C)[C@H]3CC[C@]12C.CCC1=C2CCC3(C)C(OC(C)=O)CCC3C2CCC1=O | 31.7 mg and 33 mg | 16.8 mg | 143 mg | – | – | Weight (Cricetinae gen. sp. [4]): 111 mg; Weight (Cricetinae gen. sp. [5]): 125 mg; Weight (Cricetinae gen. sp. [6]): 22.8 mg; Weight (Cricetinae gen. sp. [7]): 145 mg; Weight (Cricetinae gen. sp. [8]): 38.9 mg; Weight (Cricetinae gen. sp. [9]): 31.1 mg; Weight (Cricetinae gen. sp. [10]): 108 mg; Weight (Cricetinae gen. sp. [11]): 24.8 mg; Weight (Cricetinae gen. sp. [12]): 46.2 mg and 42.9 mg and 46.8 mg
4 | CC1(C)C(=O)CCC2C1CCC1(C)C(O)CCC21.CCC(=O)O[C@H]1CC[C@H]2[C@@H]3CCC4=CC(=O)CC[C@]4(C)[C@H]3CC[C@]12C | 36.7 mg | 28.4 mg | 135 mg | – | – | –
5 | CCC(=O)O[C@H]1CC[C@H]2[C@@H]3CCC4=CC(=O)CC[C@]4(C)[C@H]3CC[C@]12C.CCC12CCC3=C(C)C(=O)CCC3C1CCC2O | 35.2 mg | 31.9 mg | 137 mg | – | – | –
6 | CC1(C)C(=O)CCC2C1CCC1(C)C(O)CCC21 (stereo unspecified) | – | – | – | 49% | 63% | –
7 | CC1=C2CCC3(C)C(O)CCC3C2CCC1=O (stereo unspecified) | – | – | – | 27% | 54% | –
8 | CCC1=C2CCC3(C)C(OC(C)=O)CCC3C2CCC1=O (stereo unspecified) | – | – | – | 50% | – | Inhibition (Rattus norvegicus [15]): 50%
9 | CC1=C2C=CC3(C)C(O)CCC3C2CCC1=O (stereo unspecified) | – | – | – | 25% | 45% | –
10 | CCC12CCC3=C(C)C(=O)CCC3C1CCC2O (stereo unspecified) | – | – | – | 10% | 50% | –
11 | CCC1=C2CCC3(C)C(O)CCC3C2CCC1=O (stereo in doubt; 5c) | – | – | – | 59% | 73% | –
12 | CC(=O)O[C@]1(C(C)=O)CC[C@H]2[C@@H]3C=C(Cl)C4=CC(=O)[C@@H]5C[C@@H]5[C@]4(C)[C@H]3CC[C@@]21C [CYPROTERONE ACETATE] | – | – | – | – | – | Inhibition (Rattus norvegicus [16]): 90%; Inhibition (Rattus norvegicus [17]): 73%
13 | CCC(=O)O[C@H]1CC[C@H]2[C@@H]3CCC4=CC(=O)CC[C@]4(C)[C@H]3CC[C@]12C [TESTOSTERONE PROPIONATE] | 37.6 mg and 49.4 mg | – | – | – | – | Weight (Cricetinae gen. sp. [18]): 165 mg and 171 mg; Weight (Cricetinae gen. sp. [19]): 37.6 mg and 48.5 mg
